Data reported in article PMC6413502 (Molecular pharmaceutics, 2018).
“Also recorded” adds a separate entry of the source. Read-outs that look alike come from different tables or passages of the source.

Tests used:
[1] = Micelle formation of PEG-peptides without albumin; type: physicochemical; details: dynamic light scattering, 1–40 nmol in 1 ml 150 mM sodium chloride; for micelle formation (in words): 50 mM sodium phosphate pH 7.4; for critical-micelle-concentration: 50 mM sodium phosphate pH 7.4, no albumin
Outline: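 Particle size of the PEG-peptide was measured by dynamic light scattering at increasing amounts (1–40 nmol in 1 ml buffer) to locate the critical micelle concentration. Sizes are the mean and standard error of ten measurements, after deconvolution by intensity-averaged multimodal distribution.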

[2] = test system: scavenger receptors in the liver; details: read-out: IC50, inhibition of 125I-DNA nanoparticle uptake by the liver; previously reported; cited from earlier work
[3] = test system: scavenger receptors in the liver; details: for percent of dose captured by the liver: mouse, in vivo, iv

Substance | micelle formation (in words) [1] | critical-micelle-concentration [1] [µM] | other results
PEG5kDa-Cys-Tyr-(Leu-Lys)6 [compound 36] | formed micelles | 2 to 5 | –
PEG5kDa-Cys-Tyr-(Lys)4-Leu-Lys4-Leu4 [compound 39] | produced measurable micelles; also recorded: formed micelles | 2 to 5 | –
PEG5kDa-Cys-Tyr-(Trp-Lys3)4 [compound 31] | avoided the formation of detectable micelles | – | –
PEG5kDa-Cys-Tyr-(Leu-Lys)4 [compound 37] | formed micelles | 2 to 5 | –
PEG5kDa-Cys-Tyr-Leu4-(Leu-Lys)4-Lys4 [compound 40] | produced measurable micelles; also recorded: formed micelles | 2 to 5 | –
(Acr-Lys4)3-Acr-Lys-Cys-PEG5kDa [compound 27] | – | – | IC50 [2]: 8 µM
PEG20kDa-Cys-Tyr-Lys25 [compound 24] | – | – | percent of dose captured by the liver [3]: 28%
PEG5kDa-Cys-Tyr-Lys25 [compound 26] | – | – | percent of dose captured by the liver [3]: 5%
PEG2kDa-Cys-Tyr-(Leu-Lys4)3-Leu-Lys [compound 33] | avoided micelle formation | – | increase in potency (IC50) on decreasing PEG from 5 to 2 kDa ([3]; 33 compared with 32, saturation of liver uptake): 6 fold
PEG5kDa-Cys-Tyr-(Leu-Lys4)3-Leu-Lys [compound 32] | avoided micelle formation | – | –
PEG5kDa-Cys-Tyr-(Leu-Lys)8 [compound 35] | formed micelles | 2 to 5 | –
PEG5kDa-Cys-Tyr-(Leu-Arg)8 [compound 38] | formed micelles | 2 to 5 | percent of dose captured by the liver [3]: 45%
PEG30kDa-Cys-Tyr-Lys10 [compound 20] | – | – | IC50 ([3]; read-out: apparent IC50, saturation of liver uptake, 125I-PEG-peptide i.v. tail vein, 1–80 nmol, triplicate mice, liver at 5 min, assuming 2-mL blood volume): 1500 µM
Tyr-(Phe-Lys4)3Phe-Lys-Cys-PEG5kDa [compound 30] | avoided the formation of detectable micelles | – | –
PEG10kDa-Cys-Tyr-Lys25 [compound 25] | – | – | percent of dose captured by the liver [3]: 5%
